Series [1] has as its system Human immunodeficiency virus 1. The experiment in a line: Ratio of EC50 for wild-type HIV1 3B infected in human MT4 in presence of 50% of huma serum to EC50 for wild-type HIV-1 3B infected in human MT4 in absence of human serum. Format: functional.
Series [2] deals with Human immunodeficiency virus 1. Put plainly: Antiviral activity against wild-type HIV1 3B infected in human MT4 cells assessed as inhibition of virus-induced cytopathic effect after 5 days in presence of 50 % of human serum by MTT assay. In kind it is functional, organism-based. Particulars: Human immunodeficiency virus 1, 3B, MT4, 120 h.
The target in series [3] is Protease (Human immunodeficiency virus 1) (UniProt Q9YQ12). The experiment in a line: Inhibition of recombinant HIV1 protease at 1 nM using H-Lys-Ala-Arg-Val-Tyr-Phe(p-NO2)-Glu-Ala-Nle-NH2 as substrate preincubated for 5 mins followed by substrate addition measured after 3 hrs by fluorescence-based assay. A digest of the protocol:
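Recombinant HIV-1 protease (40 ng/mL stock in pH 5.0 acetate/EDTA/NaCl/2-mercaptoethanol/NP-40/glycerol) mixed with inhibitor (10 nM solution in DMSO) in 200 mM MES-NaOH pH 5.5 with 2 mM DTT, 2 mM EDTA and 1 M NaCl. Preincubated 5 min at 37 °C, then 1.0 mM substrate solution added and incubated 3 h at 37 °C. Stopped with 1 N HCl. The Lys-Ala-Arg-Val-Tyr-OH product was quantified by RP-HPLC with fluorescence (Ex 275, Em 305 nm). Single determination.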

Series [4] concerns Human immunodeficiency virus 1. Put plainly: Antiviral activity against wild-type HIV1 3B infected in human MT4 cells assessed as inhibition of virus-induced cytopathic effect after 5 days in absence of human serum by MTT assay. Format: functional, organism-based. The settings on record: Human immunodeficiency virus 1, 3B, MT4, 120 h. In general terms: Protection from cytopathic effect is a common read-out in antiviral testing.

A short description of series [5]: Ratio of EC50 for DRV-resistant protease V32I/L33F/I54M/V82I mutant in HIV1 transfected in 293T cells to EC50 for wild-type HIV-1 pNL4-3 infected in CMVdeltaR8.91 transfected 293T cells. Format: functional, Human immunodeficiency virus 1. A digest of the protocol:
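Ratio of IC50 values from the 293T luciferase reporter lentiviral vector assay. Numerator is vector carrying DRV-resistant protease (V32I/L33F/I54M/I84V or V32I/L33F/I54M/V82I), denominator is wild-type pNL4-3-based vector.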

Series [6] relates to Human immunodeficiency virus 1. The experiment in a line: Ratio of EC50 for wild-type HIV1 pNL4-3 infected in human MT4 in presence of 50% of human serum to EC50 for wild-type HIV-1 pNL4-3 infected in human MT4 in absence of human serum. Format: functional. A digest of the protocol: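 Serum binding effect calculated as the pNL4-3 EC50 in 50% human serum divided by the EC50 in 0% serum, using MT-4 cytopathic-effect MTT assays run for 5 days at 37 °C.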

Series [7] in a line: Cytotoxicity against human MT4 cells after 5 days by MTT assay. Format: cell-based. The settings on record: read-out: TD50. A digest of the protocol: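 Uninfected MT-4 cells given compound at several concentrations in 1% DMSO solution with 10% FBS. Incubated 5 days at 37 °C in CO2, in triplicate. Viability read by MTT optical density, with TD50 taken as the cytotoxic measure.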
Background: Tetrazolium dyes change colour on reduction, which living cells bring about.

For series [8], the system named is Human immunodeficiency virus 1. Put plainly: Antiviral activity against wild-type HIV1 pNL4-3 infected in human MT4 cells assessed as inhibition of virus-induced cytopathic effect after 5 days in presence of 50 % of human serum by MTT assay. In kind it is functional, organism-based. Particulars: Human immunodeficiency virus 1, pNL4-3, MT4, 120 h. The method, boiled down: (§1)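 MT-4 cells inoculated with HIV-1 pNL4-3, then given an equal volume of compound at several concentrations in 1% DMSO solution with 10% FBS. Incubated 5 days at 37 °C in CO2, in triplicate. MTT read by optical density, percent reduction of cytopathic effect calculated, and EC50 fitted to the median-effect equation. Values averaged over n = 3; the 50% human serum condition was run alongside.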

For series [9], the system named is Human immunodeficiency virus 1. Put plainly: Antiviral activity against wild-type HIV1 pNL4-3 infected in CMVdeltaR8.91 transfected 293T cells after 48 hrs by lentiviral vector-based luciferase reporter gene assay. Particulars: Human immunodeficiency virus 1, pNL4-3, HEK-293T. Format: functional, organism-based. A digest of the protocol: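 pNL4-3-based luciferase reporter lentiviral vector made by transfecting 293T cells with pCMV-ΔR8.91 (wild-type or V32I/L33F/I54M/V82I or V32I/L33F/I54M/I84V protease) plus luciferase transfer and envelope plasmids, with or without inhibitor. After 48 h, fresh 293T cells infected with vector. IC50 for suppression of luciferase transduction taken from dose-response curve.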
On the technique in general: Reporter assays use an easily measured gene product as a stand-in for the process of interest.

Series [10] in a line: Ratio of EC50 for inhibition of protease L10F/V32I/M46I/I47V/Q58E/I84V mutant in HIV1 A17 infected in human MT4 cells to EC50 for wild-type HIV-1 pNL4-3 infected in human MT4 cells. Format: functional, Human immunodeficiency virus 1. The method, boiled down:
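Ratio of EC50 values from MT-4 cytopathic-effect MTT assays (5 days, 37 °C, triplicate, median-effect fit). Numerator is LPV-resistant strain A1711, denominator is wild-type HIV-1 pNL4-3.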

A short description of series [11]: Ratio of EC50 for DRV-resistant protease V32I/L33F/I54M/I84V mutant in HIV1 transfected in 293T cells to EC50 for wild-type HIV-1 pNL4-3 infected in CMVdeltaR8.91 transfected 293T cells. In kind it is functional, Human immunodeficiency virus 1.
Series [12] has as its system Human immunodeficiency virus 1. The experiment in a line: Antiviral activity against wild-type HIV1 pNL4-3 infected in human MT4 cells assessed as inhibition of virus-induced cytopathic effect after 5 days in absence of human serum by MTT assay. In kind it is functional, organism-based. The settings on record: Human immunodeficiency virus 1, pNL4-3, MT4, 120 h. The method, boiled down: as §1

Series [13] concerns Human immunodeficiency virus 1. Put plainly: Ratio of EC50 for wild-type HIV1 3B infected in human MT4 in presence of 50% of huma serum to EC50 for wild-type HIV-1 pNL4-3 infected in human MT4 in absence of human serum. In kind it is functional. A digest of the protocol: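 Serum binding effect: EC50 measured with 50% human serum divided by EC50 measured without serum. Each EC50 came from protection of MT-4 cells from HIV-induced cytopathic effect. Infected cells were exposed to several compound concentrations in 1% DMSO with 10% FBS for 5 days at 37 °C in triplicate, read by MTT optical density, and fitted to a median-effect equation.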

Structures are written as SMILES.

Usually EC50 stands for the midpoint of the concentration-response curve. As a reminder, the inhibition is the percentage by which the read-out fell short of the control.

In the case of `CSC[C@H](NC(=O)COc1cccc2cnccc12)C(=O)N[C@@H](Cc1ccccc1)[C@H](O)C(=O)N1CSC[C@H]1C(=O)NC(C)(C)C`, the “Ratio EC50” value in [1] is listed as 16. For the same molecule, the EC50 in [2] turned out to be 2880 nM; in series [4], 176 nM. Also, the inhibition in series [3] amounted to 14%.

For the molecule `COc1cccc2cc(C(=O)N[C@H](C(=O)N[C@@H](Cc3ccccc3)[C@H](O)C(=O)N3CSC(C)(C)[C@H]3C(=O)NCc3c(C)cccc3C)[C@H]3CCOC3)oc12`, the “Ratio EC50” value in [5] is 0.2; in [6], more than 27; in series [10] it was more than 8; in series [11] it was 0.7. Moreover, the CC50 at 120 h in series [7] turned out to be 11 µM. Further, the EC50 in series [8] was 80 nM; in series [9] it was 1.71 nM; in series [12], less than 3 nM. Besides, in [3], the inhibition was found to be 97%.

Regarding `Cc1ccccc1CNC(=O)[C@H]1N(C(=O)[C@@H](O)[C@H](Cc2ccccc2)NC(=O)c2cccc(O)c2C)CSC1(C)C`, the concentration for a half-maximal effect (EC50) was 114 nM in [2] and 60 nM in [12]. Further, the CC50 at 120 h in [7] is 23 µM. For the same molecule, the “Ratio EC50” value came to 46 in series [10] and 2 in series [13]. Also, the inhibition in series [3] was determined as 48%.

The values above are taken from ChEMBL document CHEMBL4138310 (J Med Chem, 2018).
